Data: ChEMBL document CHEMBL4257558, “Synthesis of dihydronaphthalene analogues inspired by combretastatin A-4 and their biological evaluation as anticancer agents” (Medchemcomm, 2018)
pIC50: −log10 of the molar value. Activity calls are given as the source filed them. The calls are words filed in the database; no cut-off is given here.

Assays:
[1] = Inhibition of bovine brain tubulin polymerization preincubated for 15 mins followed by GTP addition and measured for 20 mins by spectrophotometric method; parameters: species or system Bos taurus
Outline: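 Final mixture: 10 μM (1 mg/mL) bovine brain tubulin, 0.8 M monosodium glutamate pH 6.6, 4% DMSO, 0.4 mM GTP, varied compound concentrations. All components except GTP preincubated 15 min at 30 °C, chilled to 0 °C, GTP added, then jumped to 30 °C.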

[2] = test system: NCI-H460; experiment: Growth inhibition of human NCI-H460 cells after 48 hrs by SRB assay; type: functional; settings: NCI-H460, 48 h
Outline: (§1)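 Cells plated at 7000–8000 per well in DMEM with 5% FBS/1% gentamicin, grown 24 h at 37 °C, 5% CO2. Compounds from 10 mg/mL DMSO stock added as serial dilutions; doxorubicin and paclitaxel as positive controls.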

[3] = test system: DU-145; experiment: Growth inhibition of human DU145 cells after 48 hrs by SRB assay; type: functional; settings: DU-145, 48 h; outline: as §1
[4] = test system: SK-OV-3; experiment: Growth inhibition of human SKOV3 cells after 48 hrs by SRB assay; type: functional; settings: SK-OV-3, 48 h; outline: as §1
[5] = test system: A549; experiment: Vascular disrupting activity in human A549 cells xenografted in T-cell deficient athymic homozygous nude rat assessed as reduction of blood flow at 15 mg/kg, ip after 2 hrs by color doppler ultrasound imaging method; type: functional, organism-based
Outline: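 Nude rat bearing subcutaneous leg A549 tumor (3 × 10^6 cells in serum-free medium with 50% Matrigel; tumor about 0.5 cm3). Under isoflurane, color-Doppler ultrasound performed before and 2 h after 15 mg/kg IP in 500 μl saline; tumor blood perfusion compared with baseline.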

[6] = organism: Bos taurus; experiment: Inhibition of [3H]colchicine binding to calf brain tubulin at 1 uM incubated for 10 mins by scintillation counting method relative to control
Outline: (§2)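 Tubulin at 1.0 μM with 5.0 μM [3H]colchicine, 5% (v/v) DMSO and test compound at 1.0 or 5.0 μM. Binding-stabilizing buffer: 1.0 M monosodium glutamate (pH 6.6), 0.5 mg mL–1 BSA, 0.1 M glucose-1-phosphate, 1.0 mM MgCl2, 1.0 mM GTP. Incubated 10 min at 37 °C, stopped with ice-cold water, trapped on DEAE-cellulose filters and scintillation-counted. Counts corrected for filter binding without tubulin; percent inhibition versus no-inhibitor samples.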

[7] = organism: Bos taurus; experiment: Inhibition of [3H]colchicine binding to calf brain tubulin at 5 uM incubated for 10 mins by scintillation counting method relative to control; outline: as §2
[8] = test system: MDA-MB-231; experiment: Vascular disrupting activity in luciferase expressing human MDA-MB-231 cells xenografted in BALB/c SCID mouse at 200 mg/kg, ip at 4 hrs by bioluminescence imaging method relative to control; type: functional
Outline: (§3)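 Orthotopic tumors from 1 × 10^6 MDA-MB-231-luc cells in PBS/50% Matrigel injected into left upper mammary fat pad of BALB/c SCID mice. Dynamic BLI over 30 min after luciferin injection at baseline, then 4 and 24 h after IP dosing in saline (200 mg/kg in the mouse shown), with fresh luciferin each time; signal reduction expressed versus baseline.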

[9] = test system: MDA-MB-231; experiment: Vascular disrupting activity in luciferase expressing human MDA-MB-231 cells xenografted in BALB/c SCID mouse at 200 mg/kg, ip at 24 hrs by bioluminescence imaging method relative to control; type: functional; outline: as §3

SMILES	pIC50 [1]	GI50 [2] [nM]	GI50 [3] [nM]	GI50 [4] [nM]	Activity [5]	inhibition [6] [%]	inhibition [7] [%]	Activity [8] [%]	Activity [9] [%]
COc1cc(C2=CCCc3c2ccc(OC)c3OP(=O)(O)O)cc(OC)c1OC	< 4.70	3.73	3.27	1.9	Active				
COc1ccc2c(c1O)CCC=C2C(=O)c1cc(OC)c(OC)c(OC)c1	5.92	21.6	7.3	6.22		81	98		
COc1cc(C(=O)C2=CCCc3c2ccc(OC)c3OP(=O)([O-])[O-])cc(OC)c1OC.[Na+].[Na+]	< 4.70	52.4	12.6	12.9				99	81
